Experimental data as given in ChEMBL document CHEMBL3792386, “Design, Synthesis, and Biological Evaluation of Novel Selenium (Se-NSAID) Molecules as Anticancer Agents” (J Med Chem, 2016).
pIC50: −log10 of the molar value. Calls of active or inactive are those of the source. No cut-off for these calls is given here.

Assays:
NCI-H460 = experiment: Antiproliferative activity against human NCI-H460 cells assessed as reduction in cell viability after 48 hrs by MTT assay; assay type: functional, cell-based; conditions: NCI-H460, 48 h
How it was run: (§1)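 3000 cells/well incubated in triplicate with serial concentrations of compound for 24, 48 or 72 h at 37 °C. MTT (5.0 mg/mL solution) added 3 h before the end. Formazan dissolved in DMSO, absorbance read at 570 and 630 nm. Viability normalised to vehicle control. IC50 from non-linear regression (variable slope), mean ± SD of triplicates.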

[1] = Antiproliferative activity against human SKOV3 cells assessed as reduction in cell viability after 72 hrs by MTT assay; assay type: functional, cell-based; conditions: SK-OV-3, 72 h; how it was run: as §1
[2] = Induction of cell death in human HCT116 cells at 15 uM after 24 hrs by ethidium bromide staining-based fluorescence microscopy; assay type: functional, HCT-116
How it was run: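 HCT116 cells treated 24 h with DMSO, 1 mM aspirin or 15 μM compound, then trypsinised. Cells were stained with calcein-AM (live, esterase activity) and ethidium homodimer-1 (dead, membrane loss). Cells were imaged by fluorescence microscopy with a 20X objective, and percent dead cells was counted. Values are mean ±SD.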

NHDF = experiment: Cytotoxicity against human NHDF at 1 to 10 uM after 48 hrs by MTT assay; assay type: cell-based
How it was run: (§2)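 Cells (HCT116, nHDF in serum-free fibroblast medium with growth kit, or MEFs) exposed to increasing compound concentrations for 48 h at 37 °C. Viability read by MTT: 3000 cells/well, triplicate, MTT 3 h before end, formazan in DMSO, absorbance 570/630 nm. Mean ± SD.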

MEF = experiment: Cytotoxicity against mouse MEF at 1 to 10 uM after 48 hrs by MTT assay; assay type: cell-based; how it was run: as §2
HCT-116 [3] = experiment: Induction of cell cycle arrest in human HCT116 cells assessed as accumulation at S phase at 5 uM after 24 hrs by propidium iodide staining-based flow cytometry (reference value: 48%); assay type: functional
HCT-116 [4] = experiment: Induction of cell cycle arrest in human HCT116 cells assessed as accumulation at G1 phase at 5 uM after 24 hrs by propidium iodide staining-based flow cytometry (reference value: 28%); assay type: functional
[5] = Effect on cell cycle in human HCT116 cells assessed as upregulation of cyclin p21 expression after 24 hrs by Western blot method; assay type: functional, cell-based; conditions: HCT-116
How it was run: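 CRC cells treated at indicated doses for 24 h. Whole-cell lysates made in RIPA buffer with protease and phosphatase inhibitors and cleared at 15,000 rpm for 10 min. Resolved on 4-12% gels, transferred to PVDF, probed for cell-cycle proteins, detected by ECL. Membranes stripped for sequential probing.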

HCT-116 [6] = experiment: Induction of apoptosis in human HCT116 cells assessed as early apoptotic cells at 2.5 uM after 24 hrs by annexin V/7-ADD staining-based flow cytometry (reference value: 5.20%); assay type: functional
HCT-116 [7] = experiment: Induction of apoptosis in human HCT116 cells assessed as dead cells at 5 uM after 24 hrs by annexin V/7-ADD staining-based flow cytometry (reference value: 3.10%); assay type: functional
HCT-116 [8] = experiment: Induction of apoptosis in human HCT116 cells assessed as late apoptotic cells at 10 uM after 24 hrs by annexin V/7-ADD staining-based flow cytometry (reference value: 1.65%); assay type: functional
HCT-116 [9] = experiment: Induction of apoptosis in human HCT116 cells assessed as dead cells at 2.5 uM after 24 hrs by 7-ADD and caspase 3/7 activity-based flow cytometry (reference value: 3.25%); assay type: functional
HCT-116 [10] = experiment: Induction of apoptosis in human HCT116 cells assessed as dead cells at 5 uM after 24 hrs by 7-ADD and caspase 3/7 activity-based flow cytometry (reference value: 3.25%); assay type: functional
HCT-116 [11] = experiment: Induction of apoptosis in human HCT116 cells assessed as late apoptotic cells at 5 uM after 24 hrs by 7-ADD and caspase 3/7 activity-based flow cytometry (reference value: 1.70%); assay type: functional
HCT-116 [12] = experiment: Induction of apoptosis in human HCT116 cells assessed as live cells at 5 uM after 24 hrs by 7-ADD and caspase 3/7 activity-based flow cytometry (reference value: 92.60%); assay type: functional
HCT-116 [13] = experiment: Induction of apoptosis in human HCT116 cells assessed as early apoptotic cells at 5 uM after 24 hrs by 7-ADD and caspase 3/7 activity-based flow cytometry (reference value: 2.45%); assay type: functional
HCT-116 [14] = experiment: Induction of apoptosis in human HCT116 cells assessed as late apoptotic cells at 10 uM after 24 hrs by 7-ADD and caspase 3/7 activity-based flow cytometry (reference value: 1.70%); assay type: functional
HCT-116 [15] = experiment: Induction of apoptosis in human HCT116 cells assessed as early apoptotic cells at 10 uM after 24 hrs by 7-ADD and caspase 3/7 activity-based flow cytometry (reference value: 2.45%); assay type: functional
HCT-116 [16] = experiment: Induction of apoptosis in human HCT116 cells assessed as cleaved PARP level at 1 to 10 uM after 24 hrs by Western blot method; assay type: functional, cell-based
How it was run: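 HCT116 lysates after 24 h treatment made in RIPA buffer with protease and phosphatase inhibitors. Resolved by SDS-PAGE (4-12%), transferred to PVDF, probed for PARP with β-actin as loading control, detected by ECL.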

HCT-116 [17] = experiment: Induction of ROS generation in human HCT116 cells at 5 uM after 6 hrs by flow cytometry (reference value: 6%); assay type: functional
HCT-116 [18] = experiment: Induction of ROS generation in human HCT116 cells at 5 uM after 24 hrs by flow cytometry (reference value: 12.42%); assay type: functional
HCT-116 [19] = experiment: Induction of ROS generation in human HCT116 cells at 10 uM after 3 hrs by flow cytometry (reference value: 8.06%); assay type: functional
HCT-116 [20] = experiment: Induction of ROS generation in human HCT116 cells at 10 uM after 6 hrs by flow cytometry (reference value: 6%); assay type: functional
HT-29 = experiment: Antiproliferative activity against human HT-29 cells assessed as reduction in cell viability after 72 hrs by MTT assay; assay type: functional, cell-based; conditions: HT-29, 72 h; how it was run: as §1
MDA-MB-231 [21] = experiment: Antiproliferative activity against human MDA-MB-231 cells assessed as reduction in cell viability after 48 hrs by MTT assay; assay type: functional, cell-based; conditions: MDA-MB-231, 48 h; how it was run: as §1
MDA-MB-231 [22] = experiment: Antiproliferative activity against human MDA-MB-231 cells assessed as reduction in cell viability after 72 hrs by MTT assay; assay type: functional, cell-based; conditions: MDA-MB-231, 72 h; how it was run: as §1
[23] = Antiproliferative activity against human PANC1 cells assessed as reduction in cell viability after 72 hrs by MTT assay; assay type: functional, cell-based; conditions: PANC-1, 72 h; how it was run: as §1
UACC-903 = experiment: Antiproliferative activity against human UACC-903 cells assessed as reduction in cell viability after 48 hrs by MTT assay; assay type: functional, cell-based; conditions: UACC-903, 48 h; how it was run: as §1
RKO [24] = experiment: Antiproliferative activity against human RKO cells assessed as reduction in cell viability after 24 hrs by MTT assay; assay type: functional, cell-based; how it was run: as §1
RKO [25] = experiment: Antiproliferative activity against human RKO cells assessed as reduction in cell viability after 72 hrs by MTT assay; assay type: functional, cell-based; how it was run: as §1
[26] = Antiproliferative activity against human HCT116 cells assessed as reduction in cell viability after 24 hrs by MTT assay; assay type: functional, cell-based; conditions: HCT-116, 24 h; how it was run: as §1
[27] = Antiproliferative activity against human DU145 cells assessed as reduction in cell viability after 48 hrs by MTT assay; assay type: functional, cell-based; conditions: DU-145, 48 h; how it was run: as §1

SMILES: CC(=O)Oc1ccccc1C(=O)NCC[Se]C#N
- pIC50 (NCI-H460): 5.62
- pIC50 [1]: 5.36
- Activity [2]: 51%
- Activity (NHDF): Non-toxic
- Activity (MEF): Non-toxic
- Activity (HCT-116 [3]): 13%
- Activity (HCT-116 [4]): 68%
- Activity [5]: Dose-dependent effect
- Activity (HCT-116 [6]): 13.65%
- Activity (HCT-116 [7]): 1.3%
- Activity (HCT-116 [8]): 51.55%
- Activity (HCT-116 [9]): 2.1%
- Activity (HCT-116 [10]): 2.65%
- Activity (HCT-116 [11]): 32.8%
- Activity (HCT-116 [12]): 20.55%
- Activity (HCT-116 [13]): 44%
- Activity (HCT-116 [14]): 46.85%
- Activity (HCT-116 [15]): 37.65%
- Activity (HCT-116 [16]): Active
- Activity (HCT-116 [17]): 13.12%
- Activity (HCT-116 [18]): 66.42%
- Activity (HCT-116 [19]): 9%
- Activity (HCT-116 [20]): 16.54%
- pIC50 (HT-29): 5.68
- pIC50 (MDA-MB-231 [21]): 5.26
- pIC50 (MDA-MB-231 [22]): 5.22
- pIC50 [23]: 5.59
- pIC50 (UACC-903): 5.40
- pIC50 (RKO [24]): 4.88
- pIC50 (RKO [25]): 5.54
- pIC50 [26]: 4.79
- pIC50 [27]: 5.47
